The test system of one assay is 1A9. The experiment in a line: Antiproliferative activity against human 1A9 cells after 4 days by SRB assay. The class given is functional, cell-based. As to conditions: 1A9, 96 h. The gist of the method: (§1)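 Compounds were tested as HCl salts and dosed from DMSO. Cells were 1A9 ovarian and MCF-7 breast cancer lines. IC50 is the mean of two independent determinations.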
(Sulforhodamine B stains cellular protein and so reports cell mass.)

In another assay the test system is MCF7. Put plainly: Antiproliferative activity against human MCF7 cells after 4 days by SRB assay. Type of assay: functional, cell-based. The following applies: MCF7, 96 h. The method in brief:
as §1

Assay [1] can be described thus: Inhibition of tubulin polymerization.
Assay [2] is described as follows: Anticancer activity against human KBV1 cells expressing P-gp. The class given is functional, cell-based. As to conditions: KB-V1.

Each structure is given as a SMILES string.

Regarding `CC[C@H](C)[C@H](NC(=O)[C@@H](C)N(C)C)C(=O)NC(CC(=O)c1nc(C(=O)N[C@H](CCC(=O)O)Cc2ccccc2)cs1)C(C)C` (single isomer, unassigned), the IC50 (in general, the point on the concentration scale where inhibition reaches its midpoint) in the assay on 1A9 worked out at 300 nM; in the assay on MCF7 it was 170 nM; in assay [1], 12500 nM.

Regarding `CC[C@H](C)[C@H](NC(=O)[C@@H](C)N(C)C)C(=O)N[C@H](CC(=O)c1nc(C(=O)N[C@@H](Cc2ccccc2)C[C@H](C)C(=O)O)cs1)C(C)C`, the IC50 in the assay on 1A9 was more than 50000 nM; in assay [1], 3600 nM.

On to `CC[C@H](C)[C@H](NC(=O)[C@@H](C)N(C)C)C(=O)N[C@H](CC(=O)c1nc(C(=O)N[C@@H](Cc2ccccc2)CC(C)(C)C(=O)O)cs1)C(C)C`, for which the IC50 with 1A9 came out at 14200 nM; in the assay with MCF7, 12200 nM; in assay [1], 8500 nM.

Turning to `CC[C@H](C)[C@H](NC(=O)[C@H]1CCCCN1C)C(=O)N[C@H](C[C@@H](OC(C)=O)c1nc(C(=O)N[C@@H](Cc2ccccc2)C[C@H](C)C(=O)O)cs1)C(C)C` [TUBULYSIN U], the figures for the IC50 (with 1A9; in the assay on MCF7; in assay [1]) were 0.65 nM, 0.4 nM and 1900 nM, respectively.

`CN[C@H](C(=O)N[C@H](C(=O)N(C)[C@H](/C=C(\C)C(=O)O)C(C)C)C(C)(C)C)C(C)(C)c1ccccc1` [TALTOBULIN]: the 50% inhibitory concentration (IC50) is 0.2 nM in the assay with 1A9, 0.15 nM in the assay on MCF7 and 700 nM in assay [1].

For `CC[C@H](C)[C@H](NC(=O)[C@H]1CCCCN1C)C(=O)N[C@H](C[C@H](O)c1nc(C(=O)N[C@@H](Cc2ccccc2)C[C@H](C)C(=O)O)cs1)C(C)C`, the IC50 amounted to 5100 nM in the assay on 1A9, 8100 nM with MCF7 and 1300 nM in assay [1].

In the case of `CC[C@H](C)[C@H](NC(=O)[C@H]1CCCCN1C)C(=O)N[C@H](C[C@@H](O)c1nc(C(=O)N[C@@H](Cc2ccccc2)C[C@H](C)C(=O)O)cs1)C(C)C` [TUBULYSIN V], the half-maximal inhibitory concentration (IC50) was found to be 120 nM in the assay on 1A9, 240 nM with MCF7 and 1100 nM in assay [1].

Turning to `CC[C@H](C)[C@H](NC(=O)[C@H]1CCCCN1C)C(=O)N(COC(=O)CC(C)C)[C@H](C[C@@H](OC(C)=O)c1nc(C(=O)N[C@@H](Cc2ccccc2)C[C@H](C)C(=O)O)cs1)C(C)C` [TUBULYSIN D], the IC50 in assay [2] was found to be 0.31 nM. This lies in the sub-nanomolar range.

For the origin of these results see ChEMBL document CHEMBL1139371, “Total synthesis and biological evaluation of tubulysin U, tubulysin V, and their analogues” (J Med Chem, 2009).
